For 13 compounds, inhibition and IC50 results are on record in ChEMBL document CHEMBL3585241, “Synthesis and biological evaluation of thiabendazole derivatives as anti-angiogenesis and vascular disrupting agents” (Bioorg Med Chem, 2015).

What is called inhibition is the relative decrease from the control value, in per cent. A word on the IC50: it is the concentration that gives 50% inhibition.

Calls of active or inactive are those of the source. The calls are words filed in the database; no cut-off is given here.

The subject of assay [1] is HUVEC. Kind of assay: Cytotoxicity against HUVEC assessed as inhibition of cell proliferation rate at 10 uM after 72 hrs by MTT assay relative to control. The format is functional. To be noted: Homo sapiens. Background: Formazan colour is commonly taken as a measure of viable cells.
In assay [2] the test system is HUVEC. Put plainly: Cytotoxicity against HUVEC assessed as inhibition of cell proliferation rate at 100 uM after 72 hrs by MTT assay relative to control. The format is functional. Particulars: Homo sapiens.
The target in assay [3] is T1, Tubulin (Bos taurus) (UniProt Q6B856+Q862F3). Kind of assay: Inhibition of bovine brain tubulin polymerization at 3 uM measured every 5 secs for 0 to 3 mins , 10 secs for 3 to 5 mins, 30 secs for 5 to 10 mins, 60 secs for 10 to 17 mins by spectrophotometric analysis.
The target of assay [4] is T1, Tubulin (Bos taurus). Kind of assay: Inhibition of bovine brain tubulin polymerization at 5 uM by spectrophotometric analysis. Particulars: TDE = time-dependent effect. A digest of the protocol:
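MAP-rich bovine brain tubulin (2 mg/mL) in 80 mM PIPES pH 6.9, 2 mM MgCl2, 0.5 mM EGTA, 5% glycerol, with DMSO or compound at 5 µM. Polymerization started with 1 mM GTP at 37 °C. Absorbance at 340 nm followed over 17 min (5 s intervals to 3 min, 10 s to 5 min, 30 s to 10 min, 60 s to 17 min).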

Assay [5] has as its target T1, Tubulin (Bos taurus). Put plainly: Inhibition of bovine brain tubulin polymerization at 10 uM measured every 5 secs for 0 to 3 mins , 10 secs for 3 to 5 mins, 30 secs for 5 to 10 mins, 60 secs for 10 to 17 mins by spectrophotometric analysis.
In assay [6] the test system is A549. Kind of assay: Cytotoxicity against human A549 cells assessed as inhibition of cell proliferation rate after 72 hrs by MTT assay. The format is functional, cell-based. Particulars: A549, 72 h. The method, boiled down: (§1)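 Cells seeded at 3.5 × 10^4 cells/mL and cultured 24 h (37 °C, 5% CO2), then exposed to compounds for 72 h. DMSO at 0.5% final served as the vehicle control. IC50 taken from triplicate experiments, reported as mean.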

The test system of assay [7] is HUVEC. Kind of assay: Induction of vascular disruption in HUVEC after 16 hrs by inverted microscopic analysis. Format: functional, cell-based. Particulars: Homo sapiens.
For assay [8], the system named is A549. Put plainly: Inhibition of alpha-tubulin formation in human A549 cells at 250 uM after 24 hrs by TRITC/Hoechst 33258 staining-based immunofluorescence microscopic analysis. Format: cell-based.
The subject of assay [9] is HepG2. Put plainly: Cytotoxicity against human HepG2 cells assessed as inhibition of cell proliferation rate after 72 hrs by MTT assay. The format is functional, cell-based. Particulars: HepG2, 72 h. The method, boiled down:
as §1

For assay [10], the system named is HCT-116. Put plainly: Cytotoxicity against human HCT116 cells assessed as inhibition of cell proliferation rate after 72 hrs by MTT assay. Format: functional, cell-based. To be noted: HCT-116, 72 h. A digest of the protocol: as §1
Assay [11] has as its system HUVEC. Put plainly: Cytotoxicity against HUVEC assessed as inhibition of cell proliferation rate after 72 hrs by MTT assay. Format: functional, cell-based. Particulars: Homo sapiens. The method, boiled down:
as §1

The subject of assay [12] is A549. Kind of assay: Inhibition of alpha-tubulin formation in human A549 cells at 50 nM after 24 hrs by TRITC/Hoechst 33258 staining-based immunofluorescence microscopic analysis. The format is cell-based.
Assay [13] relates to Thoracic aorta. Put plainly: Antiangiogenic activity in Sprague-Dawley rat thoracic aorta ring assessed as inhibition of microvessel outgrowth at 0.33 uM measured on day 6 by inverse microscopic analysis. Format: functional, tissue-based. The method, boiled down: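 Aortas from 6-week Sprague Dawley rats taken under ether anesthesia, rinsed in serum-free M199 and cut into 1-mm rings. Rings embedded in Matrigel and held 1 h at 37 °C. Serum-free M199, with or without 20% FBS, then added with test agents at various concentrations. Sprouting imaged by inverted microscope on day 6.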

The test system of assay [14] is HUVEC. Kind of assay: Antiangiogenic activity in HUVEC assessed as inhibition of tubular structure formation at 0.033 to 0.33 uM after 8 hrs by microscopic analysis. To be noted: Homo sapiens. Format: functional, cell-based.

For the compound `c1cc2[nH]c(-c3cscn3)nc2cn1`, in [1], the inhibition at 10 µM came to 8%. Besides, the inhibition at 100 µM in assay [2] was 0%.
As for `COC(=O)Nc1nc2cc(C(=O)c3cccs3)ccc2[nH]1`, the inhibition result in assay [3] is “Active”.
As to `O=C(c1ccccc1)c1ccc2[nH]c(-c3cscn3)nc2c1`, in assay [4], the inhibition entry is “tde”.
As to `Clc1ccc2[nH]c(-c3cscn3)nc2c1`, the inhibition at 10 µM in assay [1] is 7%. Moreover, in [2], the inhibition at 100 µM was 53%.
As to `CC(=O)O[C@H]1C(=O)[C@@]2(C)[C@H]([C@H](OC(=O)c3ccccc3)[C@]3(O)C[C@H](OC(=O)[C@H](O)[C@@H](NC(=O)c4ccccc4)c4ccccc4)C(C)=C1C3(C)C)[C@]1(OC(C)=O)CO[C@@H]1C[C@@H]2O`, in assay [5], the inhibition entry was “inactive”.
Regarding `c1ccc2cc3[nH]c(-c4cscn4)nc3cc2c1`, the inhibition at 10 µM in assay [1] turned out to be 2%. In addition, the inhibition at 100 µM in [2] is 59%.
With `c1ccc2[nH]cnc2c1` [BENZIMIDAZOLE], the IC50 was over 100 µM in assay [6]; over 250 µM in assay [7]; over 100 µM in assay [9]; over 100 µM in [10]; over 100 µM in assay [11]. Also, the inhibition entry in [8] was “Active”. For the same compound, the inhibition at 10 µM in assay [1] amounted to 0%. The inhibition at 100 µM in assay [2] came out at 11%.
On to `c1ccc(Cn2c(-c3ccccc3)nc3ccccc32)cc1`, for which the inhibition at 10 µM in assay [1] was 7%. Also, in [2], the inhibition at 100 µM is 38%.
Take `CC[C@]1(O)C[C@@H]2CN(CCc3c([nH]c4ccccc34)[C@@](C(=O)OC)(c3cc4c(cc3OC)N(C)[C@H]3[C@@](O)(C(=O)OC)[C@H](OC(C)=O)[C@]5(CC)C=CCN6CC[C@]43[C@@H]65)C2)C1`: the inhibition entry in assay [12] was “Active”.
Turning to `O=C(Nc1scnc1-c1nc2ccccc2[nH]1)NC1CC1`, the inhibition entry in assay [4] was “tde”.
Regarding `CCN(CC)CCNC(=O)c1c(C)[nH]c(/C=C2\C(=O)Nc3ccc(F)cc32)c1C`, the inhibition entry in assay [13] and in assay [14] was “Active” in each case.
As for `Cc1ccc2nc(-c3ccccn3)[nH]c2c1`, the inhibition at 10 µM in assay [1] amounted to 7%. Further, the inhibition at 100 µM in [2] amounted to 10%.
Turning to `Cc1cc2nc(-c3cscn3)[nH]c2cc1C`, in assay [1], the inhibition at 10 µM is 0%. The inhibition at 100 µM in [2] worked out at 0%.
